Test results reported in ChEMBL document CHEMBL2331235, “Solphenazines A-F, glycosylated phenazines from Streptomyces sp. strain DL-93” (J Nat Prod, 2013).
The source made the active and inactive calls. The rule behind the calls is not given here.

How the values were obtained:
Cryptococcus neoformans = test: Antimicrobial activity against Cryptococcus neoformans ATCC 66031 by microbroth dilution assay; format: functional
Klebsiella pneumoniae = test: Antimicrobial activity against Klebsiella pneumoniae ATCC 13883 by microbroth dilution assay; format: functional
HCT16 = test: (§1) Cytotoxicity against human […] cells after 72 hrs by MTT assay; format: functional, cell-based
In short: (§2)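 Vero cells in MEM and HCT-116 cells in RPMI, each with 10% FBS, 1% penicillin–streptomycin and 1% Glutamax. Cells were seeded at 3.0 × 10^4 per well and left to adhere overnight. Medium was replaced, and compounds in DMSO were added to a final 150–0.1 μM. Cells were incubated 72 h at 37 °C in 4.5% CO2 (humidified), then viability was read by MTT.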

Pseudomonas aeruginosa = test: Antimicrobial activity against Pseudomonas aeruginosa ATCC 27853 by microbroth dilution assay; format: functional
Enterococcus faecalis = test: Antimicrobial activity against vancomycin-resistant Enterococcus faecalis ATCC 51299 by microbroth dilution assay; format: functional
Streptomyces scabiei [1] = test: Antimicrobial activity against Streptomyces scabies NRRL B 2795 at 25 ug/disk after 2 days by disk diffusion assay; format: functional
In short: (§3)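 S. scabies grown 5 days in liquid ISP2, diluted 1:10 in molten ISP2 agar. Paper discs carrying 25 μg compound (applied in 20 μL methanol) were set on a thin agar layer and overlaid with 10 mL of the seeded agar (double-layer method). Plates were incubated 2 days at 30 °C, and inhibition zone diameters were measured.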

Streptomyces scabiei [2] = test: Antimicrobial activity against Streptomyces scabies LK 82 at 25 ug/disk after 2 days by disk diffusion assay; format: functional; in short: as §3
Escherichia coli [3] = test: Antimicrobial activity against Escherichia coli ATCC 25922 by microbroth dilution assay; format: functional
Candida albicans = test: Antimicrobial activity against Candida albicans ATCC 10231 by microbroth dilution assay; format: functional
Bacillus spizizenii = test: Antimicrobial activity against Bacillus subtilis ATCC 6633 by microbroth dilution assay; format: functional
Vero [4] = test: (§4) Cytotoxicity against African green monkey Vero cells at 150 uM after 72 hrs by MTT assay; format: cell-based; conditions: chlorocebus sabaeus, vero, 72 h, 150 µM; in short: as §2
Staphylococcus aureus = test: Antimicrobial activity against methicillin-resistant Staphylococcus aureus ATCC 43300 by microbroth dilution assay; format: functional
Acinetobacter baumannii = test: Antimicrobial activity against Acinetobacter baumannii ATCC 19606 by microbroth dilution assay; format: functional; conditions: ATCC 19606 = CIP 70.34 = JCM 6841
[5] = target: T1, Topoisomerase I (Bos taurus) (UniProt Q2HPH0); test: Inhibition of calf thymus topoisomerase-1-mediated DNA intercalation using relaxed pBR322 after 15 mins
T1 sequence (whole entry): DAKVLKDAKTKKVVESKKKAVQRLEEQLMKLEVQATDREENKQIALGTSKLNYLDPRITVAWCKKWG
In short: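 Unwinding (intercalation) assay: relaxed pBR322 (0.3 μg) with 1 unit calf thymus Topo I in 50 mM Tris-HCl pH 7.5, 1 mM MgCl2, 0.5 mM DTT and 50 μg/mL BSA. Compound was added in DMSO, with ethidium bromide as control. After 15 min at 37 °C, reactions were treated with SDS and proteinase K and phenol-extracted. DNA was run on 1.2% agarose in TAE, and supercoiled DNA was quantified after staining.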

[6] = as §1; format: functional, cell-based; in short: as §2
Escherichia coli [7] = test: Inhibition of Escherichia coli topoisomerase-2-mediated DNA cleavage after 15 mins by agarose gel electrophoresis
[8] = target: DNA topoisomerase 2-alpha (Homo sapiens) (UniProt P11388); test: Inhibition of topoisomerase-2 (unknown origin)-mediated DNA cleavage […] by agarose gel electrophoresis
In short: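 Human Topo II cleavage assay: 5 units enzyme with 0.3 μg kDNA in the decatenation buffer without potassium glutamate, with etoposide as control. Reactions ran 10 min at 37 °C, then SDS to 1% for 10 min, then 40 mM EDTA and 100 μg/mL proteinase K for 1 h at 50 °C. Products were run on ethidium-containing 1.2% agarose. Linear DNA was compared with and without compound, at least in duplicate.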

Vero [9] = test: Cytotoxicity against African green monkey Vero cells after 72 hrs by MTT assay; format: cell-based; conditions: Chlorocebus sabaeus; in short: as §2
[10] = target: T2, DNA topoisomerase 1 (Homo sapiens) (UniProt P11387); test: Inhibition of topoisomerase-1 (unknown origin)-mediated DNA cleavage after 15 mins by agarose gel electrophoresis
T2 sequence (whole entry): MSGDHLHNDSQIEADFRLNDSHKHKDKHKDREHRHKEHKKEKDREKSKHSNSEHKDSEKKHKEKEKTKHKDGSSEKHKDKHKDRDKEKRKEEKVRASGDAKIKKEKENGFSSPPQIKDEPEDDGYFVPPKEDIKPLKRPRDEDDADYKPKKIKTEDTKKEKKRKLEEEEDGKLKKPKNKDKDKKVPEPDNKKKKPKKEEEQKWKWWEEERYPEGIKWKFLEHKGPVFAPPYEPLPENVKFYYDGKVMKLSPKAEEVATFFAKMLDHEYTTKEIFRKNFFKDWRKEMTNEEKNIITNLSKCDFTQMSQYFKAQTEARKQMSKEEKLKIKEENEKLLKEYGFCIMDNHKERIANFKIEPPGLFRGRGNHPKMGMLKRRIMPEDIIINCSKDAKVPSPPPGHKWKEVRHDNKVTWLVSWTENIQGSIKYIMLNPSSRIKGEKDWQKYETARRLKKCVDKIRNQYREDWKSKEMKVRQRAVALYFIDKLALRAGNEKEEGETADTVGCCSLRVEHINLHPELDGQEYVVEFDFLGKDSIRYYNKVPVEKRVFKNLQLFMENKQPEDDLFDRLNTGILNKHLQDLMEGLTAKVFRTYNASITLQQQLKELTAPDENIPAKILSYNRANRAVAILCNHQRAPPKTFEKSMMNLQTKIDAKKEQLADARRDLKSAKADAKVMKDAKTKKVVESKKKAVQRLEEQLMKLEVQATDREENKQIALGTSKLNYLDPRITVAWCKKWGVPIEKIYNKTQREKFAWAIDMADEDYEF
In short: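 Topo I cleavage assay: 2 units Topo I with 0.3 μg pBR322 in the unwinding buffer, with camptothecin as control. Reactions ran 10 min at 37 °C, then SDS to 1% for 10 min, then 40 mM EDTA and 100 μg/mL proteinase K for 15 min at 37 °C. DNA was phenol-extracted and run on 1.2% agarose containing 0.5 μg/mL ethidium bromide. Nicked DNA was compared with and without compound, at least in duplicate.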

[11] = target: T1, Topoisomerase I (Bos taurus); test: Inhibition of calf thymus topoisomerase-1-mediated supercoiled plasmid DNA relaxation after 15 mins by agarose gel electrophoresis
In short: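 Calf thymus Topo I (0.5 unit) with negatively supercoiled pBR322 (0.3 μg) in 50 mM Tris-HCl pH 7.5, 1 mM MgCl2, 0.5 mM DTT and 50 μg/mL BSA. Camptothecin was the control. Reactions ran 15 min at 37 °C and were stopped on ice with an EDTA/sarkosyl loading dye. Relaxed versus supercoiled DNA was resolved by agarose gel, in duplicate.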

[12] = as §4; format: cell-based; conditions: chlorocebus sabaeus, Vero cells; read-out: GI; in short: as §2

Chain of DNA topoisomerase 2-alpha (Homo sapiens) (P11388 whole entry): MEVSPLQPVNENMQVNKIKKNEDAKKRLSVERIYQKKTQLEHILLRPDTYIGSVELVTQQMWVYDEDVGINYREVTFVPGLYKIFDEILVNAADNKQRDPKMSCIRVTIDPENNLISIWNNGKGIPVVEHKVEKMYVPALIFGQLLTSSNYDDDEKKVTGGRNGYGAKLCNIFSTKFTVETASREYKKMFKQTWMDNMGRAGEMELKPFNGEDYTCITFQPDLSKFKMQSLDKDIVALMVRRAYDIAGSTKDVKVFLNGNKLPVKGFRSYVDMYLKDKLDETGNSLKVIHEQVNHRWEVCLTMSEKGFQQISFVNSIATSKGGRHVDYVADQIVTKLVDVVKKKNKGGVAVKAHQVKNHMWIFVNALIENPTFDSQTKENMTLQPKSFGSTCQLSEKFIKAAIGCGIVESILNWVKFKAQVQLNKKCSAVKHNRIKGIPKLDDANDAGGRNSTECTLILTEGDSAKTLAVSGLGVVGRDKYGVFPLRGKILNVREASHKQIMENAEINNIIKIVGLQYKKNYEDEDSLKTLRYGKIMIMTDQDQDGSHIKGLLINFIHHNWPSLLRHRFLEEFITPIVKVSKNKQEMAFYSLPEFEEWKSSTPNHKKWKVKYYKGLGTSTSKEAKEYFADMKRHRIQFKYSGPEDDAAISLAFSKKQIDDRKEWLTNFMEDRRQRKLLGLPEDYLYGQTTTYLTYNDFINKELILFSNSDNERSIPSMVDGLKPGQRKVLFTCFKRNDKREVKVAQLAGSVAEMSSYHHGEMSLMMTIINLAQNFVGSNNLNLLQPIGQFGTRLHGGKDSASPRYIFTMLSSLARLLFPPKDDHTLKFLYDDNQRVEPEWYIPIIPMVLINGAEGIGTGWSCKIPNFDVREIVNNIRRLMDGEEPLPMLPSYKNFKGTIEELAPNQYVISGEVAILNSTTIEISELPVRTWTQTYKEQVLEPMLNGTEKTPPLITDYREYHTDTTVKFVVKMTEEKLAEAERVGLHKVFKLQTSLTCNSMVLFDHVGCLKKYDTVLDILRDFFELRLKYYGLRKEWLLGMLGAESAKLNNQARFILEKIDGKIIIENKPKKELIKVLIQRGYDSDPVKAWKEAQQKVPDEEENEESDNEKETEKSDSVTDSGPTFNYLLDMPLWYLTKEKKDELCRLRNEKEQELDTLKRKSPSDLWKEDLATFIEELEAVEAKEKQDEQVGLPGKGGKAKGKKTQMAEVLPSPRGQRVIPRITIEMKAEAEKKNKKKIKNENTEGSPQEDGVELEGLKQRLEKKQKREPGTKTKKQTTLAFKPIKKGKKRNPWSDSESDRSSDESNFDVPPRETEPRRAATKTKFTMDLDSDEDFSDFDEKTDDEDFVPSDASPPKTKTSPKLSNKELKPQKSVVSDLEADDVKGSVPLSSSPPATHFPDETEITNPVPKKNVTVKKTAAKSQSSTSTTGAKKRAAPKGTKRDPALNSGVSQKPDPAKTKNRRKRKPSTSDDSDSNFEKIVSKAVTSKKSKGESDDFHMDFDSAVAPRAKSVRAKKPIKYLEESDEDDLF

| Compound | MIC (Cryptococcus neoformans) [µg/mL] | MIC (Klebsiella pneumoniae) [µg/mL] | Activity (HCT16) | MIC (Pseudomonas aeruginosa) [µg/mL] | MIC (Enterococcus faecalis) [µg/mL] | Activity (Streptomyces scabiei [1]) | Activity (Streptomyces scabiei [2]) | MIC (Escherichia coli [3]) [µg/mL] | MIC (Candida albicans) [µg/mL] | MIC (Bacillus spizizenii) [µg/mL] | Activity (Vero [4]) | MIC (Staphylococcus aureus) [µg/mL] | MIC (Acinetobacter baumannii) [µg/mL] | also measured |
| --- | --- | --- | --- | --- | --- | --- | --- | --- | --- | --- | --- | --- | --- | --- |
| O=C(O)c1cccc2nc3c(C(=O)O)cccc3nc12 | > 25 | > 25 | inactive | > 25 | > 25 | inactive | inactive | > 25 | > 25 | > 25 | Non-toxic | > 25 | > 25 |  |
| C[C@@H]1O[C@@H](OC(=O)c2ccc(O)cc2)[C@H](O)[C@H](O)[C@H]1O | > 25 | > 25 |  | > 25 | > 25 | inactive | inactive | > 25 | > 25 | > 25 |  | > 25 | > 25 |  |
| CNc1ccc(C(=O)O[C@@H]2O[C@@H](C)[C@H](O)[C@@H](O)[C@H]2O)cc1 | > 25 | > 25 |  | > 25 | > 25 | inactive | inactive | > 25 | > 25 | > 25 |  | > 25 | > 25 |  |
| C[C@@H]1O[C@@H](Oc2cccc3nc4c(C(=O)O)cccc4nc23)[C@H](O)[C@H](O)[C@H]1O [IZUMINOSIDE A] | > 25 | > 25 | inactive | > 25 | > 25 | inactive | inactive | > 25 | > 25 | > 25 | Non-toxic | > 25 | > 25 |  |
| C[C@@H]1O[C@@H](OC(=O)c2cccc3nc4c(C(=O)O)cccc4nc23)[C@H](O)[C@H](O)[C@H]1O [IZUMINOSIDE C] | > 25 | > 25 | inactive | > 25 | > 25 | inactive | inactive | > 25 | > 25 | > 25 | Non-toxic | > 25 | > 25 |  |
| C[C@@H]1O[C@@H](OC(=O)c2cccc3nc4c(C(=O)O[C@@H]5O[C@@H](C)[C@H](O)[C@@H](O)[C@H]5O)cccc4nc23)[C@H](O)[C@H](O)[C@H]1O [SOPHENAZINE A] | > 25 | > 25 |  | > 25 | > 25 | inactive | inactive | > 25 | > 25 | > 25 |  | > 25 | > 25 | inhibition [5]: inactive; EC50 [6]: 18 µM; inhibition (Escherichia coli [7]): inactive; inhibition [8]: inactive; EC50 (Vero [9]): 84 µM; inhibition [10]: inactive; inhibition [11]: inactive |
| CC(=O)O[C@@H]1[C@@H](O)[C@H](C)O[C@@H](OC(=O)c2cccc3nc4c(C(=O)O[C@@H]5O[C@@H](C)[C@H](O)[C@@H](O)[C@H]5O)cccc4nc23)[C@@H]1O [SOPHENAZINE B] | > 25 | > 25 |  | > 25 | > 25 | inactive | inactive | > 25 | > 25 | > 25 |  | > 25 | > 25 | EC50 [6]: 52 µM; inhibition at 72 h, 150 µM [12]: 30% |
| CC(=O)O[C@@H]1[C@@H](O)[C@H](C)O[C@@H](OC(=O)c2cccc3nc4c(C(=O)O[C@@H]5O[C@@H](C)[C@H](O)[C@@H](OC(C)=O)[C@H]5O)cccc4nc23)[C@@H]1O [SOPHENAZINE C] | > 25 | > 25 |  | > 25 | > 25 | inactive | inactive | > 25 | > 25 | > 25 |  | > 25 | > 25 |  |
| C[C@@H]1O[C@@H](OC(=O)c2cccc3nc4c(O[C@@H]5O[C@@H](C)[C@H](O)[C@@H](O)[C@H]5O)cccc4nc23)[C@H](O)[C@H](O)[C@H]1O [SOPHENAZINE D] | > 25 | > 25 | inactive | > 25 | > 25 | inactive | inactive | > 25 | > 25 | > 25 | Non-toxic | > 25 | > 25 |  |
| COC(=O)c1cccc2nc3c(O[C@@H]4O[C@@H](C)[C@H](O)[C@@H](O)[C@H]4O)cccc3nc12 [SOPHENAZINE E] | > 25 | > 25 | inactive | > 25 | > 25 | inactive | inactive | > 25 | > 25 | > 25 | Non-toxic | > 25 | > 25 |  |
| C[C@@H]1O[C@@H](Oc2cccc3nc4c(O[C@@H]5O[C@@H](C)[C@H](O)[C@@H](O)[C@H]5O)cccc4nc23)[C@H](O)[C@H](O)[C@H]1O [SOPHENAZINE F] | > 25 | > 25 |  | > 25 | > 25 | inactive | inactive | > 25 | > 25 | > 25 |  | > 25 | > 25 | EC50 [6]: 45 µM |
